Source: publication PMC8052299 (Biochemical pharmacology, 2021)
Where two headings read alike, the source gives them in different places.

Assays:
J-Lat 10.6 cells [1] = assay type: cell-based
primary CD4+ T cells = assay: Live cell counting of primary CD4+ T cell cultures; assay type: cell-based, human; conditions: 30 nM
Procedure, shortened: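 CD4+ T cells came from five HIV-infected donors on suppressive ART (<50 copies/mL for ≥3 years), isolated from PBMCs by negative selection. 10⁶ cells per 1 mL R20+ (20% FBS) received 0.1% DMSO or 30 nM test compound for 24 h. Alternatively: 72 h treatment, wash, re-treatment in R20+ plus IL-2 for 72–96 h, wash, then 24 h compound-free. Cells were counted visually by trypan blue.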

J-Lat 9.2 cells = assay: LRA-induced provirus expression; assay type: cell-based; conditions: J-Lat 9.2, 24 h
PBMCs = assay: Viability of uninfected PBMCs; assay type: cell-based, human; conditions: 6 days, Viacount dye
[2] = Viability of uninfected PBMCs; assay type: cell-based, human; conditions: human, CC50, uninfected PBMCs, Viacount dye
OM-10.1 cells = assay: TNFα-induced provirus expression; assay type: cell-based; conditions: 24 h, read-out: TNFα EC50, inhibition of provirus expression
Procedure, shortened: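 OM-10.1 cells seeded at 200,000 cells/well and co-treated with 1 ng/mL TNFα plus test compound or 0.1% DMSO for 24 h. Cells were fixed, permeabilized, stained for intracellular p24Gag (KC57-RD1) and scored on live-gated cells by flow cytometry. EC50s were derived after normalizing to TNFα-only controls.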

Jurkat cells = assay: Jurkat cell viability, 24 h; assay type: cell-based; conditions: 0.3 μM
[3] = test system: HIV RNA in CD4+ T cell culture supernatants; assay: Spontaneous viral RNA production in primary CD4+ T cells from donors with HIV; assay type: cell-based, human
class I and II HDAC = assay: Cellular HDAC activity assay; assay type: cell-based
J-Lat 10.6 cells [4] = assay: LRA-induced provirus expression; assay type: cell-based; conditions: J-Lat 10.6, 24 h
[5] = read-out: TNFα EC50, inhibition of provirus expression
[6] = 30 nM for 6 – 7 days, washed, 24 hours without compound

## CN1CC[C@H](c2c(O)cc(O)c3c(=O)cc(-c4ccccc4Cl)oc23)[C@H](O)C1 [Flavopiridol, flavopiridol]
J-Lat 10.6 cells [1]; 10 nM for 21 days, J-Lat 10.6
  GFP expression 14 days following washout, % of control levels: 59.7 ± 15.2%
J-Lat 10.6 cells [1]; 10 nM for 21 days, washed, 24 h drug-free, J-Lat 10.6
  GFP expression 24 hours after washing, % of control GFP levels: 32.4 ± 3.6%
J-Lat 10.6 cells [1]; 10 nM, 21 days, J-Lat 10.6
  GFP expression before wash-out, % of untreated cells: 26.2 ± 9.6%
  reduction of spontaneous GFP expression vs 0.1% DMSO: 73.8 ± 9.6%
J-Lat 10.6 cells [1]; J-Lat 10.6, after 21 days' treatment
  duration of reinforced latency following withdrawal in vitro: ≥ 14 days
Primary CD4+ T cells; 24 hours
  live cell count: 1.2*10^6 ± 5.6*10^5 cells/mL
Primary CD4+ T cells; after 6 – 7 days
  live cell count: 1.3*10^6 ± 3.9*10^5 cells/mL
J-Lat 9.2 cells; read-out: Panobinostat EC50, inhibition of provirus expression
  EC50: 28 ± 3 nM
J-Lat 9.2 cells; read-out: Prostratin EC50, inhibition of provirus expression
  EC50: 9 ± 1 nM
J-Lat 9.2 cells; [5]
  EC50: 8 ± 0.4 nM
PBMCs
  CC50: 220 ± 40 nM
[2]
  CC50 at 6 days: 250 ± 60 nM
OM-10.1 cells
  EC50: 13 ± 0.8 nM
Jurkat cells
  viability reduced vs 0.1% DMSO: 38.8 ± 25%
[3]; [6]
  average reduction in total viral RNA across all cultures: 96.8%
  cultures with reduced viral RNA production: 4 of 5
[3]; 30 nM for 6 – 7 days, washed, 24 hours, limit of detection 200 copies/mL
  cultures with no viral RNA detected: two
[3]; 30 nM, 24 hours
  average increase in viral RNA vs 0.1% DMSO: 7.1 fold
[3]; 30 nM, 24 hours, CD4+ T cells from five donors with HIV
  HIV RNA in culture supernatant: 1.7*10^9 ± 3.1*10^9 viral copies/mL
Class I and II HDAC; read-out: HDAC Inhibition IC50, Jurkat cells, 90 min, HDAC-Glo I/II
  IC50: > 1000 nM
Class I and II HDAC; up to 1 μM, Jurkat
  HDAC inhibition: no HDAC inhibition was observed
J-Lat 10.6 cells [4]; read-out: HMBA EC50, inhibition of provirus expression
  EC50: 99 ± 2 nM
J-Lat 10.6 cells [4]; read-out: JQ1 EC50, inhibition of provirus expression
  EC50: 14 ± 2 nM
J-Lat 10.6 cells [4]; [5]
  EC50: 19 ± 1 nM
